Assay results from ChEMBL document CHEMBL6182834, “Dual EGFR and telomerase inhibitory potential of new triazole tethered Schiff bases endowed with apoptosis: design, synthesis, and biological assessments” (RSC Med Chem, 2025).
pIC50: −log10 of the molar value.

Columns and labels:
[1] = Antiproliferative activity against human HNO 97 cell line assessed as growth inhibition at 100 ug/mL incubated for 48 hrs by SRB assay relative to control; assay type: functional; settings: read-out: GI
How it was run: (§1)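 SRB assay: cells seeded at 3×10^3/well, allowed 24 h to attach, then exposed to 100 µg/mL for 48 h, three wells per concentration, DMSO 1% v/v vehicle control. Cells fixed with 20% trichloroacetic acid and stained with 0.4% SRB, then OD read at 570 nm. Survival fraction taken as treated OD/control OD.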

[2] = test system: FaDu; test: Antiproliferative activity against human FaDu cells assessed as growth inhibition at 100 ug/mL incubated for 48 hrs by SRB assay relative to control; assay type: functional; settings: read-out: GI; how it was run: as §1
[3] = Cytotoxicity against human oral epithelial cells (OEC) assessed as growth inhibition at 100 ug/mL incubated for 48 hrs by SRB assay relative to control; assay type: toxicity, cell-based, Oral epithelial cell; settings: at 100 µg/mL, read-out: GI; how it was run: as §1
[4] = Cytotoxicity against HSF cells assessed as growth inhibition at 100 ug/mL incubated for 48 hrs by SRB assay relative to control; assay type: toxicity, cell-based; settings: human, at 100 µg/mL, read-out: GI; how it was run: as §1
[5] = test system: A-375; test: Antiproliferative activity against human A-375 cells assessed as growth inhibition at 100 ug/mL incubated for 48 hrs by SRB assay relative to control; assay type: functional; settings: read-out: GI; how it was run: as §1
[6] = test system: MDA-MB-468; test: Antiproliferative activity against human MDA-MB-468 cells assessed as growth inhibition at 100 ug/mL incubated for 48 hrs by SRB assay relative to control; assay type: functional; settings: read-out: GI; how it was run: as §1
[7] = test system: HeLa; test: Antiproliferative activity against human HeLa cells assessed as growth inhibition at 100 ug/mL incubated for 48 hrs by SRB assay relative to control; assay type: functional; settings: read-out: GI; how it was run: as §1
[8] = test system: MG-63; test: Antiproliferative activity against human MG-63 cells assessed as growth inhibition at 100 ug/mL incubated for 48 hrs by SRB assay relative to control; assay type: functional; settings: read-out: GI; how it was run: as §1
[9] = test system: HepG2; test: Antiproliferative activity against human HepG2 cells assessed as growth inhibition at 100 ug/mL incubated for 48 hrs by SRB assay relative to control; assay type: functional; settings: read-out: GI; how it was run: as §1
[10] = test system: Caco-2; test: Antiproliferative activity against human Caco-2 cells assessed as growth inhibition at 100 ug/mL incubated for 48 hrs by SRB assay relative to control; assay type: functional; settings: read-out: GI; how it was run: as §1
[11] = test system: HCT-116; test: Antiproliferative activity against human HCT-116 cells assessed as growth inhibition at 100 ug/mL incubated for 48 hrs by SRB assay relative to control; assay type: functional; settings: read-out: GI; how it was run: as §1
[12] = test system: MCF7; test: Antiproliferative activity against human MCF7 cells assessed as growth inhibition at 100 ug/mL incubated for 48 hrs by SRB assay relative to control; assay type: functional; settings: read-out: GI; how it was run: as §1
[13] = test system: Huh-7; test: Antiproliferative activity against human Huh-7 cells assessed as growth inhibition at 100 ug/mL incubated for 48 hrs by SRB assay relative to control; assay type: functional; settings: read-out: GI; how it was run: as §1
[14] = Cytotoxicity against human HNO 97 cell line assessed as inhibition of cell growth incubated for 48 hrs by SRB assay; assay type: functional, cell-based; settings: HNO 97, 48 h
How it was run: (§2)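 Cells plated at 3×10^3/well and left 24 h to attach. Treated at 12.5, 25, 50 and 62.5 µg/mL for 48 h, three wells per concentration, with DMSO (1% v/v) vehicle control. Fixed with 20% TCA, stained with 0.4% SRB, OD read at 570 nm. Survival fraction = treated OD/control OD. IC50 from sigmoidal dose-response curve fitting.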

[15] = test system: HCT-116; test: Cytotoxicity against human HCT-116 cells assessed as inhibition of cell growth incubated for 48 hrs by SRB assay; assay type: functional, cell-based; settings: HCT-116, 48 h; how it was run: as §2
[16] = test system: HepG2; test: Cytotoxicity against human HepG2 cells assessed as inhibition of cell growth incubated for 48 hrs by SRB assay; assay type: functional, cell-based; settings: HepG2, 48 h; how it was run: as §2
[17] = test system: A-375; test: Cytotoxicity against human A-375 cells assessed as inhibition of cell growth incubated for 48 hrs by SRB assay; assay type: functional, cell-based; settings: A-375, 48 h; how it was run: as §2

COc1cccc(/C=N/NC(=O)c2nnn(-c3ccc([N+](=O)[O-])cc3)c2C)c1OC gave an inhibition of growth at 100 µg/mL [1] of 54%, an inhibition of growth at 100 µg/mL [2] of 56% and an inhibition at 48 h, 100 ug/mL [3] of 36%. The inhibition at 48 h, 100 ug/mL [4] was 19%, the inhibition of growth at 100 µg/mL [5] was 75% and the inhibition of growth at 100 µg/mL [6] was 56%. It also gave an inhibition of growth at 100 µg/mL [7] of 52%, an inhibition of growth at 100 µg/mL [8] of 44% and an inhibition of growth at 100 µg/mL [9] of 56%. The inhibition of growth at 100 µg/mL [10] was 32%, the inhibition of growth at 100 µg/mL [11] was 56% and the inhibition of growth at 100 µg/mL [12] was 63%. It also gave an inhibition of growth at 100 µg/mL [13] of 56%.

Compound COc1ccc(/C=N/NC(=O)c2nnn(-c3ccc(Br)cc3)c2C)cc1OC has an inhibition of growth at 100 µg/mL [1] of 86%, an inhibition of growth at 100 µg/mL [2] of 69% and an inhibition at 48 h, 100 ug/mL [3] of 28%. It also gave an inhibition at 48 h, 100 ug/mL [4] of 20%, an inhibition of growth at 100 µg/mL [5] of 77% and an inhibition of growth at 100 µg/mL [6] of 54%. For the same compound, the inhibition of growth at 100 µg/mL [7] was 65%, the inhibition of growth at 100 µg/mL [8] was 42% and the inhibition of growth at 100 µg/mL [9] was 59%. It also gave an inhibition of growth at 100 µg/mL [10] of 40%, an inhibition of growth at 100 µg/mL [11] of 63% and an inhibition of growth at 100 µg/mL [12] of 86%. The inhibition of growth at 100 µg/mL [13] was 53%.

COc1cc(/C=N/NC(=O)c2nnn(-c3ccc([N+](=O)[O-])cc3)c2C)cc(OC)c1OC gave an inhibition of growth at 100 µg/mL [1] of 68%, an inhibition of growth at 100 µg/mL [2] of 70% and an inhibition at 48 h, 100 ug/mL [3] of 39%. For the same compound, the inhibition at 48 h, 100 ug/mL [4] was 28%, the inhibition of growth at 100 µg/mL [5] was 50% and the inhibition of growth at 100 µg/mL [6] was 70%. The inhibition of growth at 100 µg/mL [7] was 29%, the inhibition of growth at 100 µg/mL [8] was 40% and the inhibition of growth at 100 µg/mL [9] was 44%. For the same compound, the inhibition of growth at 100 µg/mL [10] was 60%, the inhibition of growth at 100 µg/mL [11] was 35% and the inhibition of growth at 100 µg/mL [12] was 49%. For the same compound, the inhibition of growth at 100 µg/mL [13] was 74%.

In the case of COc1cccc2c1C(=O)c1c(O)c3c(c(O)c1C2=O)C[C@@](O)(C(=O)CO)C[C@@H]3O[C@H]1C[C@H](N)[C@H](O)[C@H](C)O1 [DOXORUBICIN], the inhibition of growth at 100 µg/mL [1] was 59%, the inhibition of growth at 100 µg/mL [2] was 61% and the inhibition at 48 h, 100 ug/mL [3] was 41%. It also gave an inhibition at 48 h, 100 ug/mL [4] of 42%, a pIC50 [14] of 5.05 and an inhibition of growth at 100 µg/mL [5] of 52%. For the same compound, the inhibition of growth at 100 µg/mL [6] was 73%, the inhibition of growth at 100 µg/mL [7] was 76% and the inhibition of growth at 100 µg/mL [8] was 51%. It also gave a pIC50 [15] of 4.98, an inhibition of growth at 100 µg/mL [9] of 72% and an inhibition of growth at 100 µg/mL [10] of 71%. It also gave an inhibition of growth at 100 µg/mL [11] of 76%, a pIC50 [16] of 4.96 and an inhibition of growth at 100 µg/mL [12] of 69%. For the same compound, the inhibition of growth at 100 µg/mL [13] was 63% and the pIC50 [17] was 4.84.

COc1cccc(/C=N/NC(=O)c2nnn(-c3ccc(Br)cc3)c2C)c1OC showed an inhibition of growth at 100 µg/mL [1] of 77%, an inhibition of growth at 100 µg/mL [2] of 79% and an inhibition at 48 h, 100 ug/mL [3] of 19%. It also gave an inhibition at 48 h, 100 ug/mL [4] of 35%, an inhibition of growth at 100 µg/mL [5] of 73% and an inhibition of growth at 100 µg/mL [6] of 63%. The inhibition of growth at 100 µg/mL [7] was 68%, the inhibition of growth at 100 µg/mL [8] was 63% and the inhibition of growth at 100 µg/mL [9] was 69%. For the same compound, the inhibition of growth at 100 µg/mL [10] was 47%, the inhibition of growth at 100 µg/mL [11] was 69% and the inhibition of growth at 100 µg/mL [12] was 60%. It also gave an inhibition of growth at 100 µg/mL [13] of 70%.

COc1cccc(/C=N/NC(=O)c2nnn(-c3ccc(F)cc3)c2C)c1OC gave an inhibition of growth at 100 µg/mL [1] of 69%, an inhibition of growth at 100 µg/mL [2] of 70% and an inhibition at 48 h, 100 ug/mL [3] of 13%. The inhibition at 48 h, 100 ug/mL [4] was 9%, the inhibition of growth at 100 µg/mL [5] was 71% and the inhibition of growth at 100 µg/mL [6] was 52%. For the same compound, the inhibition of growth at 100 µg/mL [7] was 45%, the inhibition of growth at 100 µg/mL [8] was 42% and the inhibition of growth at 100 µg/mL [9] was 49%. The inhibition of growth at 100 µg/mL [10] was 36%, the inhibition of growth at 100 µg/mL [11] was 64% and the inhibition of growth at 100 µg/mL [12] was 78%. It also gave an inhibition of growth at 100 µg/mL [13] of 68%.
